Screens from PubChem.
CHO parental Ca = counter-screen: ATP calcium response change in parental CHO cells. parental CHO-K1, ATP-induced calcium, Fluo-8 fluorescence. inhibition, % at 5.6 µM. actives 0.63% (n = 330,000). AID 463079;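 active = inhibition above that plate's mean sample inhibition plus 3 SD, cut at about 26% in these data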;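 note: 0% = ATP-challenged DMSO wells and 100% = DMSO wells without ATP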
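Test system: untransfected parental CHO cell line. Compound: one dose, 5.6 µM nominal. Detection: intracellular calcium via Fluo-8 no-wash fluorescent dye. Measure: % inhibition. Benchmarks: ATP-challenged DMSO wells low, unchallenged DMSO wells high.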
OX1R antag-1 = OX1R (human) antagonism. O43613. OX1R-expressing cells, FRET antagonist read-out. inhibition, % at 6.6 µM. actives 1.8% (n = 330,000); in the data active = inhibition mostly above about 38%, no sharp cut-off; inactive = mostly below about 40%;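 note: 0% = agonist challenge alone and 100% = reference antagonist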
OX1R antag-2 = human HCRTR1 antagonism; inhibition, % at 5 µM; AID 434989; O43613; actives 0.43% (n = 330,000); CHO/OX1R cells, Fluo-8 calcium fluorescence, orexin A;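 active = inhibition above its plate's threshold, mean inhibition of all tested compounds on the plate plus 3 SD, cut at about 37% in these data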;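 note: 0% = orexin A challenge wells and 100% = SB-334867-A antagonist wells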
GalR3 antag = blocks the human galanin receptor 3; inhibition, % at 3 µM; AID 651719; O60755; HEK293 GalR3-CNG cAMP membrane potential fluorescence; galR3 body fused to GalR1 C-terminus; actives 0.44% (n = 360,000);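 active = inhibition above the screen-wide average plus 3 SD, cut at about 13% in these data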;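 note: forskolin and galanin both at EC90 stimulate the cells; cAMP rise reported by CNG channel membrane potential dye signal; 0% = forskolin plus galanin with DMSO and 100% = forskolin alone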
Target sequence (O60755 1-299 limits assumed): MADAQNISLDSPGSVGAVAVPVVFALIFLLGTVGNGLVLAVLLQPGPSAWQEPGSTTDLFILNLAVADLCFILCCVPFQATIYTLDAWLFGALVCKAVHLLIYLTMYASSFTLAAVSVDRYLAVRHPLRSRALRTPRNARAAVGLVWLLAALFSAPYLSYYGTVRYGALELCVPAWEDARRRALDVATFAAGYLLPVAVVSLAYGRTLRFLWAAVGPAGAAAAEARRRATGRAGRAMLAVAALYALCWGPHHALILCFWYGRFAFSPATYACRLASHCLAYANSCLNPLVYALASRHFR
GPR7 antagonist = blocks human GPR7 receptor signaling; GPR7-expressing cells, fluorescence antagonist assay; actives 1.1% (n = 290,000); inhibition, % at 4.4 µM; P48145; in the data active = inhibition above about 16%, passing the limit was not always enough;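 note: cells stimulated with the agonist NPW; 0% = agonist with vehicle and 100% = vehicle without agonist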
Target sequence (P48145 whole entry, looked up): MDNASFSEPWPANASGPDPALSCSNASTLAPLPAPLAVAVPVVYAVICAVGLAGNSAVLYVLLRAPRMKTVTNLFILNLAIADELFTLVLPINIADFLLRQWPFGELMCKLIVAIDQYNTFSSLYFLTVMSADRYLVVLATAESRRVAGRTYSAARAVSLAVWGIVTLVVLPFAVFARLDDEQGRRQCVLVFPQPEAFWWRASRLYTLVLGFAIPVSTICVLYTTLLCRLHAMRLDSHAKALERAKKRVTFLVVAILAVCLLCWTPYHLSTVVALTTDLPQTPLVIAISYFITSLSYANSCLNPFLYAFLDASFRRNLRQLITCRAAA
GalR3 antag conf = GalR3 (human) antagonism, confirmation; shares compounds with GalR3 antag; inhibition, % at 3 µM; HEK293 GalR3 CNG cAMP biosensor, membrane potential fluorescence; galR3 fused to GalR1 carboxy tail; challenged with forskolin and galanin at EC90; AID 652245; actives 59% (n = 1,600);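 active = inhibition above the primary screen's cutoff, the mean inhibition of all screened compounds plus 3 SD, cut at about 13% in these data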;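 note: 0% = forskolin plus galanin and 100% = forskolin alone with DMSO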
HEK-CNG parental = counter-screen for GalR3 antagonists: nonspecific agonists in parental HEK-CNG cells | shares compounds with GalR3 antag | HEK293-CNG parental cells, cAMP membrane potential fluorescence; normalised: DMSO wells 0%, forskolin wells 100% | activation, % at 3 µM | actives 10% (n = 1,600) | AID 652268; in the data active = activation above about 1.3%
* hit, by the source's call; . = not tested or not shown. Shown are actives, neighbours in structure and some others; about 3.1% of the full set was active somewhere.

SMILES	CHO parental Ca	OX1R antag-1	OX1R antag-2	GalR3 antag	GPR7 antagonist	GalR3 antag conf	HEK-CNG parental
CCCOC(=O)c1ccc(OCC(O)Cn2c(C)nc3ccccc32)cc1 (centres undefined)	.	.	.	105.2*	-0.9	122.6*	-0.3
Oc1c(Br)cc(Br)cc1C=NCc1ccc(F)cc1	-8.3	-29.0	-7.1	34.2*	-6.6	5.3	0.1
Cc1cc(C)cc(NC(=O)CN2CCN(C(=O)c3cccs3)CC2)c1	-14.1	10.1	-29.7	-3.7	.	.	.
Cc1c(Cl)cccc1NC(=O)Nc1cc(C(C)(C)C)on1	-8.0	11.2	-14.8	-9.6	-8.4	.	.
Clc1ccc(-c2nnc(SCc3nc4ccccc4[nH]3)o2)c(Cl)c1	-20.3	27.6	-5.1	-2.3	2.3	.	.
CN(C)CCCNS(=O)(=O)c1ccc(N2CCN(Cc3ccc4c(c3)OCO4)CC2)c([N+](=O)[O-])c1	-8.2	24.6	-9.1	56.9*	4.7	94.9*	0.0
C/C=C\C(=O)Nc1cccc(C2=NOC3(C2)C[C@H](C(N)=O)N(C(=O)Cc2ccc([N+](=O)[O-])cc2)C3)c1 (some centres undefined)	6.8	40.3	-8.8	-2.5	.	.	.
Cc1c(C(=O)NCc2ccc(Cl)c(Cl)c2)sc(=O)n1Cc1ccc(S(=O)(=O)N(C)C)cc1	.	.	.	0.0	.	.	.
CCCN1CCN(CCNC(=O)Nc2cc(C)ccc2C)CC1	-2.9	-1.3	-12.5	-8.3	7.2	.	.
COCc1c(C(=O)N/N=C(/C)c2ccc(OCc3ccccc3)cc2)nnn1-c1nonc1N	4.5	9.5	-7.3	-4.4	1.6	.	.
CN1CCN(C(=O)CNC(=O)C23CC4CC(CC(C4)C2)C3)CC1	-7.8	2.9	10.3	-0.3	.	.	.
Cc1c(NC2=CC(=O)CC(C)(C)C2)c(=O)n(-c2ccccc2)n1C	0.7	15.3	-5.4	-4.0	-5.7	.	.
Cc1ccc(N2C(=O)c3cccc4c(C(=O)O)ccc(c34)C2=O)cc1	-3.4	34.3	2.4	-8.5	-2.4	.	.
N#CCCn1cc(C(=O)N2CCCCC2)c(-c2ccc([N+](=O)[O-])cc2)n1	-9.3	19.3	1.0	-4.4	-7.8	.	.
O=C(Cn1cnc([N+](=O)[O-])n1)NCCO	-5.7	28.5	0.9	0.6	-12.5	.	.
COCCCn1c(=O)c2sccc2n2c(CCCC(=O)NCC3CCCO3)nnc12 (centres undefined)	-6.1	13.1	4.7	13.7*	-2.9	9.4	0.1
C/C(=N\NC(=O)C(=O)Nc1c(C)n(C)n(-c2ccccc2)c1=O)c1ccncc1	7.9	7.4	-25.3	-1.1	-11.0	.	.
Cc1cc(C(C)C)n2c(nc3ccccc32)c1C#N	-6.7	10.9	-16.5	.	-9.5	.	.
COc1ccc(-c2cccc(NS(=O)(=O)c3cc([N+](=O)[O-])c(C)c([N+](=O)[O-])c3)c2)nn1	-4.0	42.0	-21.8	2.7	.	.	.
CCOc1ccc(CN(C(=O)c2cc(=O)c3cc(C)cc(C)c3o2)C2CCS(=O)(=O)C2)cc1 (centres undefined)	-19.1	28.3	-28.0	16.7*	-6.2	2.4	0.5
COc1cccc(/C=C/C(=O)OCC(=O)Nc2nnc(-c3ccccc3)o2)c1OC	.	.	.	12.6*	.	1.9	0.7
COc1ccc(C(=O)N2CCCC(N3CCN(c4ccccc4OC)CC3)C2)c(OC)n1 (centres undefined)	-27.1	11.1	-18.2	.	-1.5	3.0	-0.1
CC(NC(=O)Nc1nnc(C(F)(F)F)s1)(C(F)(F)F)C(F)(F)F	60.5*	58.9*	50.7*	80.9*	11.3	88.0*	0.3
Cc1cccc(-n2c(Cn3nc(C)c([N+](=O)[O-])c3C)n[nH]c2=S)c1	-1.1	7.7	-5.4	17.0*	5.7	5.0	0.2
Cc1nn(-c2ccccc2)c(C)c1C(=O)OC(C)C(=O)NC1CCCCC1 (centres undefined)	-16.1	14.6	-26.2	-7.8	.	.	.
SMILES	CHO parental Ca	OX1R antag-1	OX1R antag-2	GalR3 antag	GPR7 antagonist	GalR3 antag conf	HEK-CNG parental
Cc1ccccc1-c1nnn(Cc2ccc(F)cc2Cl)n1	-11.2	2.2	-28.9	-7.7	-4.3	.	.
CCSc1nnc(NC(=O)CN2C(=O)NC3(CCCC3)C2=O)s1	-19.4	0.3	-16.1	-5.6	.	.	.
CC(Nc1ncnc2ccccc12)c1ccccc1 (centres undefined)	38.2*	6.0	21.1	95.5*	6.9	105.8*	-0.2
CNC(=S)N/N=C/c1ccc(OCC(=O)Nc2c(C)cc(C)cc2C)c(OC)c1	-8.9	13.4	-24.8	19.1*	-10.8	23.0*	-0.3
OC(c1ccc(F)cc1)c1nc(-c2ccncc2)cs1 (centres undefined)	.	.	.	13.3*	.	31.7*	-0.5
CN(C(=O)c1ccc2c(c1)SC1=NS(=O)(=O)CCN12)C(c1ccccc1)c1ccccc1	-12.6	12.4	-17.5	30.9*	-8.2	29.7*	0.1
Cc1ccsc1C1C(C#N)=C(N)Oc2n[nH]c(C)c21 (centres undefined)	-9.7	11.7	0.5	29.6*	-5.7	-0.6	0.0
CC1(C)CC(=O)C=C(C#CC2CC2)C1	.	.	.	-6.6	.	.	.
CC(=O)Nc1ccc(NC(=O)C2CCC(CNS(=O)(=O)c3cccc4nsnc34)CC2)cc1 (centres undefined)	11.7	44.1	-7.2	-8.0	-18.0	.	.
CS(=O)c1ccccc1COC(=O)Nc1ccc(Cl)cc1 (centres undefined)	-16.7	3.1	-29.7	1.7	3.3	.	.
O=C(COc1ccc2ccccc2c1)Nc1ccncc1	67.3*	62.2	53.4*	66.2*	16.9	72.8*	-0.5
O=C(Nc1ccccc1)c1cnc(-c2ccccc2)nc1-c1ccccc1	4.9	18.7	6.5	-3.7	-17.2	.	.
CC1=CC(=O)C(C(C)C)=C/C1=N/OS(=O)(=O)c1ccccc1	71.5*	64.3*	75.3*	91.6*	81.1*	35.1*	-0.5
O=C(CN(Cc1ccco1)C(=O)Cn1nnc(-c2cccs2)n1)NCC1CCCO1 (centres undefined)	-5.6	10.1	-19.0	-5.3	-10.8	.	.
O=C(COC(=O)C1CC(=O)N(Cc2ccccc2)C1)c1ccc(F)cc1 (centres undefined)	-4.7	13.7	-14.5	1.6	-6.5	.	.
CCCCOc1ccc(C(=O)Nc2ccncc2)cc1	41.5*	60.5	44.7*	56.7*	1.4	101.8*	-0.1
CCOc1ccc(Br)cc1/C(C)=N\NC1=NCCN1	-5.5	11.8	-15.6	65.2*	16.8	79.6*	4.9*
COc1ccccc1CNC(=O)CCNS(=O)(=O)c1cccc2nsnc12	-10.5	33.2	-0.7	-4.5	0.9	.	.
